From the array DNA melting data of Ke et al. (doi:10.1101/2024.01.08.574731)

What was measured:
[1] = folding enthalpy; higher = less favourable; fluorescence melt of hairpins on a sequencing array, two-state fit; conditions: sodium 0.088 M
Summary of the method: (§1)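 In 50 mM Na-HEPES pH 8.0 containing 25 mM NaCl, hairpins from the library on a sequenced MiSeq flow cell were imaged for Cy3 fluorescence at 2.5 °C steps up to 60 °C, with Cy3 and quencher oligos annealed. After normalisation to pre-quench Cy3 and to control constructs, two-state fits with bootstrapping gave melting temperature and folding enthalpy. Four replicates were combined by inverse-variance weighting, and fitted temperatures were shifted up by 9.35 °C to match UV melts.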

[2] = melting temperature; fluorescence melt of hairpins on a sequencing array, two-state fit, raised by 9.35 °C to match UV melts; conditions: sodium 0.088 M
Summary of the method: as §1

Row | Sequence | folding enthalpy [1] | Tm [2]
1 | GTATTCGGAAACGAGTAC (((.(((....))).))) | -28.6 kcal/mol | 43.6 °C
2 | GGGCGTGGAAACACGTCC ((.((((....)))).)) | -36.1 kcal/mol | 62.1 °C
3 | GCGAAACTTCGC ((((....)))) | -19.9 kcal/mol | 51.1 °C
4 | GGAGGCGAAAGCCCTCC ((((((....))).))) | -18.1 kcal/mol | 61.1 °C
5 | GAATCCGAAAGGATTTC ((((((....))).))) | -13.8 kcal/mol | 48.6 °C
6 | GGCTTGGAAACAAGCC ((((((....)))))) | -31.2 kcal/mol | 66.6 °C
7 | GTCTTTTCGAAAGAAGAC (((..(((....)))))) | -18.7 kcal/mol | 31.6 °C
8 | GAGTACCGAAAGGTTCTC (((.(((....))).))) | -30.7 kcal/mol | 47.9 °C
9 | GGGCACGAAAGTGCGCCC ((((((....)))..))) | -11.8 kcal/mol | 54.9 °C
10 | GCCAGCGGAAACGCTGAC (.(((((....))))).) | -13.7 kcal/mol | 51.5 °C
11 | GGGGTACGAAAGTATCCC (((.(((....))).))) | -33.5 kcal/mol | 58 °C
12 | GGTGACGAAAGTCTGACC ((((((....)))..))) | -15.6 kcal/mol | 39.7 °C
13 | GCAGCCGAAAGGCGTGC ((((((....))).))) | -16.5 kcal/mol | 65 °C
14 | GGAATAGAAATATTCC ((((((....)))))) | -29.3 kcal/mol | 41.7 °C
15 | GTACACACGAAAGTGTAC (((..(((....)))))) | -16.6 kcal/mol | 46.5 °C
16 | GATGAACGAAAGTTATC (((.(((....)))))) | -11.1 kcal/mol | 28.4 °C
17 | GTCAGGCGAAAGCCGGAC (((.(((....))).))) | -24.7 kcal/mol | 69.1 °C
18 | GCTTGCGAAAGCACTAGC ((((((....)))..))) | -12.7 kcal/mol | 33.8 °C
19 | GATCGCTACCGCGATC ((((((....)))))) | -35.1 kcal/mol | 68.2 °C
20 | GACGTGGGAAACCATGTC (((.(((....))).))) | -42.7 kcal/mol | 51.4 °C
21 | GACCCCGGAAACGGGACC (..((((....))))..) | -8.3 kcal/mol | 28.1 °C
22 | GTGATAGGAAACTGTCAC ((((.((....)).)))) | -36.5 kcal/mol | 45.7 °C
23 | GTAATCACGAAAGTGTAC (((..(((....)))))) | -10.9 kcal/mol | 29.3 °C
24 | GGATATCCGAAAGGATCC (((..(((....)))))) | -11.4 kcal/mol | 32.3 °C

Row | Sequence | folding enthalpy [1] | Tm [2]
25 | GATGGAGAAATCCATC ((((((....)))))) | -30 kcal/mol | 51 °C
26 | GATCCCCGGTGGGATC ((((((....)))))) | -37.5 kcal/mol | 57.7 °C
27 | GGCGAGGGAAACCTCACC ((.((((....)))).)) | -31.7 kcal/mol | 48.5 °C
28 | GGGCAGCGAAAGCTTCCC (((.(((....))).))) | -38.7 kcal/mol | 55.8 °C
29 | GCACCGCGAAAGCTGAGC ((.(.((....)).).)) | -14.4 kcal/mol | 37.5 °C
30 | GATCTCGCTGAGATC ((((((...)))))) | -43.6 kcal/mol | 53.8 °C
31 | GATCAGGGTGCTGATC ((((((....)))))) | -31.2 kcal/mol | 51.5 °C
32 | GATCTTGGAAACGAGATC (((((.(....).))))) | -36.7 kcal/mol | 44.2 °C
33 | GATCCTAGATAGGATC ((((((....)))))) | -36.1 kcal/mol | 50.8 °C
34 | GATCTATACTAGATC ((((((...)))))) | -32.6 kcal/mol | 40.6 °C
35 | GATCTTGCCCAAGATC ((((((....)))))) | -45.9 kcal/mol | 48.9 °C
36 | GAGGTCACGAAAGTGCTC (((..(((....)))))) | -13.4 kcal/mol | 30.7 °C
37 | GATCACAGGAGTGATC ((((((....)))))) | -38.2 kcal/mol | 54.8 °C
38 | GATCTGCTCCCAGATC ((((((....)))))) | -37.1 kcal/mol | 47.9 °C
39 | GCGTGCTTACGC ((((....)))) | -16.9 kcal/mol | 54.9 °C
40 | GTATACGAAAGTATCTAC ((((((....)))..))) | -18.6 kcal/mol | 32.5 °C
41 | GATCTACCTCTAGATC ((((((....)))))) | -36.3 kcal/mol | 37.8 °C
42 | GCGATGGTCGC ((((...)))) | -7.34 kcal/mol | 47.8 °C
43 | GCGACGGGAAACCGTTGC ((.((((....)))).)) | -40 kcal/mol | 61 °C
44 | GATCTAGGACTAGATC ((((((....)))))) | -39.7 kcal/mol | 47.4 °C
45 | GGGTTTGGAAACAAGTCC ((..(((....)))..)) | -22.3 kcal/mol | 30.4 °C
46 | GTGTGTGAAAACACAC ((((((....)))))) | -36.7 kcal/mol | 64.3 °C
47 | GACCGCGAAAGCGCGTC ((((((....))).))) | -21 kcal/mol | 63.1 °C
48 | GATTACGAAAGTACATC ((((((....))).))) | -17.7 kcal/mol | 31.1 °C

Row | Sequence | folding enthalpy [1] | Tm [2]
49 | GCGTAGTAACGC ((((....)))) | -22 kcal/mol | 53 °C
50 | GTGATTGGAAACAATCGC (.(((((....))))).) | -40.7 kcal/mol | 49.1 °C
51 | GCAAACGAAAGTTGGTGC ((((((....)))..))) | -22.5 kcal/mol | 36.7 °C
52 | GATCACAGGGTGATC ((((((...)))))) | -36.8 kcal/mol | 61.2 °C
53 | GATCGTACAACGATC ((((((...)))))) | -37.4 kcal/mol | 56.5 °C
54 | GCCGAACCGAAAGGTGGC (((..(((....)))))) | -26.4 kcal/mol | 53.1 °C
55 | GGCGACTCGAAAGAGGCC (((..(((....)))))) | -16.9 kcal/mol | 49.7 °C
56 | GATCGCTGGCGCGATC ((((((....)))))) | -35.7 kcal/mol | 65.9 °C
57 | CGCCACGGAAACGTAGCG (((.(((....))).))) | -37.7 kcal/mol | 50.1 °C
58 | GCACAGGGAAACCTGTGC (((((((....))))))) | -38 kcal/mol | 69.3 °C
59 | GCGCAGGGAAACCTACGC (((.(((....))).))) | -39.9 kcal/mol | 50.1 °C
60 | GTGCACGGAAACGCGCAC ((((.((....)).)))) | -49 kcal/mol | 57.7 °C
61 | GGAAAGGGAAACCCTTCC ((((.((....)).)))) | -23.1 kcal/mol | 40 °C
62 | GCTAGCGGAAACGTTGGC ((.(.((....)).).)) | -24.6 kcal/mol | 39.6 °C
63 | GTCGGGGGAAACCCTGAC (((.(((....))).))) | -53.6 kcal/mol | 53.4 °C
64 | GGTTCCGAAAGGAGCACC ((((((....)))..))) | -13.8 kcal/mol | 39.1 °C
65 | TTGATGAAAATCAA (((((....))))) | -13.4 kcal/mol | 32.8 °C
66 | GATCCACTCATGGATC ((((((....)))))) | -41.5 kcal/mol | 52.5 °C
67 | GGGAAAGGAAACTCTCCC ((((.((....)).)))) | -17.2 kcal/mol | 30.2 °C
68 | GTATGCACGAAAGTGTAC (((..(((....)))))) | -9.37 kcal/mol | 31.1 °C
69 | GGCTTCGAAAGAAGGGCC ((((((....)))..))) | -19.6 kcal/mol | 40.4 °C
70 | GATCTTACCCAAGATC ((((((....)))))) | -26.2 kcal/mol | 42.1 °C
71 | GTGCTTCGAAAGAAACAC (((.(((....))).))) | -36 kcal/mol | 45.6 °C
72 | GGTAATGGAAACACTACC ((((.((....)).)))) | -15.4 kcal/mol | 30.1 °C

Row | Sequence | folding enthalpy [1] | Tm [2]
73 | CGTGTCGGAAACGAACG (((.(((....)))))) | -24.3 kcal/mol | 37.7 °C
74 | GCCAGCGGAAACGCTAGC ((.((((....)))).)) | -20.5 kcal/mol | 49 °C
75 | GAAAACGGAAACGCTTTC ((((.((....)).)))) | -32.4 kcal/mol | 34.8 °C
76 | GCGCCGCGAAAGCGAAGC ((..(((....)))..)) | -32 kcal/mol | 64.8 °C
77 | GTACTCGAAAGAGAGTAC ((((((....)))..))) | -29.4 kcal/mol | 46.8 °C
78 | GTTCGTGGAAACGTGAAC ((((..(....)..)))) | -15.3 kcal/mol | 34.8 °C
79 | GTGCGCGAAAGCGAACAC ((((((....)))..))) | -12.6 kcal/mol | 58.5 °C
80 | GGCTAGGGAAACCTAGCC (((((((....))))))) | -42.6 kcal/mol | 67.5 °C
81 | CGCAACGGAAACGTAGCG (((.(((....))).))) | -38 kcal/mol | 53.4 °C
82 | GCGTGAGAAATCACGC ((((((....)))))) | -29.5 kcal/mol | 69 °C
83 | GCTTTACGAAAGTACAGC (((.(((....))).))) | -28.6 kcal/mol | 44.8 °C
84 | GATCAGAAACCTGATC ((((((....)))))) | -36.9 kcal/mol | 44.1 °C
85 | GAAAGGCGAAAGCCTTC (((.(((....)))))) | -10.4 kcal/mol | 49.6 °C
86 | GCATGGCGAAAGCAAAGC ((.(.((....)).).)) | -10.9 kcal/mol | 31.8 °C
87 | GCCTAGCGAAAGCTCTGC ((..(((....)))..)) | -11.7 kcal/mol | 34.3 °C
88 | GCGAATCCTCGC ((((....)))) | -24.5 kcal/mol | 46.3 °C
89 | GCAAGCGAAAGCTGCTGC ((((((....)))..))) | -19.5 kcal/mol | 67.2 °C
90 | GTGGGACCGAAAGGTCAC (((..(((....)))))) | -19.5 kcal/mol | 64.2 °C
91 | GATCATGCCCATGATC ((((((....)))))) | -43 kcal/mol | 53.5 °C
92 | GCTCTGGGAAACCAAAGC (((.(((....))).))) | -23.7 kcal/mol | 35.5 °C
93 | GTTCCAGGAAACCGGAAC (((((.(....).))))) | -45.4 kcal/mol | 45.6 °C
